The text below walks through data of ChEMBL document CHEMBL2046297, “Synthesis and evaluation of substituted dibenzo[c,e]azepine-5-ones as P-glycoprotein-mediated multidrug resistance reversal agents” (Bioorg Med Chem Lett, 2012).

The subject of series [1] is K562. Briefly: Antiproliferative activity against human K562 cells after 72 hrs by MTS assay. The format is functional, cell-based. The note with it: K562, 72 h. Put shortly:
(§1)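 Growth inhibition of parental K562 and drug-resistant K562/A02 leukemia cells, measured by MTS after 72 h exposure. IC50 is the concentration giving a 50% drop in cell growth. Values are means of three experiments. ADR served as positive control.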
Background: Tetrazolium assays rely on reduction of a dye to a coloured formazan, in cell work by metabolically active cells.

Series [2] is described as follows: Antiproliferative activity against multidrug-resistant human K562/A02 cells overexpressing p-glycoprotein after 72 hrs by MTS assay. The settings on record: K562/A02, 72 h. Type of series: functional, cell-based. Put shortly:
as §1

Series [3] concerns the target ATP-dependent translocase ABCB1 (Homo sapiens, UniProt P08183). Briefly: Inhibition of P-glycoprotein-mediated rhodamine 123 uptake expressed in multidrug-resistant human K562/A02 cells assessed as fluorescence activity ratio at 10 uM after 72 hrs by flow cytometry relative to untreated control. The note with it: k562/a02, 72 h. Type of series: cell-based. In short, it runs like this:
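Rh123 accumulation in P-gp-overexpressing K562/A02 cells with compound at 10 µM. FAR is the ratio of mean Rh123 fluorescence intensity in treated versus untreated cells. VRP served as positive control.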

Series [4] concerns K562/A02. Briefly: Inhibition of Pgp-mediated multidrug-resistance in human K562/A02 cells assessed as potentiation of adriamycin-induced cytotoxicity after 72 hrs by MTS assay. The format is cell-based. Put shortly: (§2)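 Chemosensitization was tested by co-treating K562/A02 cells with 2 µM ADR or K562 cells with 0.04 µM ADR, plus compound at 2.5, 5 or 10 µM, for 72 h. Survival was read by MTS and compared with ADR alone. VRP served as positive control.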

Series [5] concerns K562. Briefly: Potentiation of adriamycin-induced cytotoxicity in human K562 cells after 72 hrs by MTS assay. Type of series: functional, cell-based. Put shortly:
as §2

In series [6] the test system is K562/A02. Briefly: Inhibition of Pgp-mediated rhodamine-123 efflux in multidrug-resistance human K562/A02 cells assessed as increase in intracellular accumulation of rhodamine-123 after 60 mins by fluorescence microscopic analysis. The format is cell-based. Put shortly: (§3)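 K562/A02 cells were incubated with 0.5 µM Rh123 or 0.5 µM ADR, with or without 0.33, 3.3 or 10 µM compound, at 37 °C for 30 min. K562 cells received dye only. Cells were washed twice in PBS, resuspended in medium and left 60 min at 37 °C for efflux. Read-out was fluorescence microscopy or flow cytometry (ex/em 488/520 nm Rh123; 488/570 nm ADR). Vehicle was 0.1% DMSO.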

For series [7], the system named is K562/A02. Briefly: Inhibition of Pgp-mediated adriamycin efflux in multidrug-resistance human K562/A02 cells assessed as increase in intracellular accumulation of adriamycin after 60 mins by FACS flow cytometry. The format is cell-based. Put shortly: as §3
On the technique in general: A flow cytometer gives signals particle by particle.

Series [8] deals with K562/A02. Briefly: Survival of human K562/A02 cells in presence of adriamycin at 5 uM after 72 hrs by MTS assay.
Series [9] has as its system K562/A02. Briefly: Survival of human K562/A02 cells in presence of adriamycin at 10 uM after 72 hrs by MTS assay.
For series [10], the system named is K562/A02. Briefly: Survival of human K562/A02 cells in presence of adriamycin at 2.5 uM after 72 hrs by MTS assay.

pIC50: −log10 of the molar value. Active and inactive are the calls of the source. The rule behind the calls is not given here.

Chain of ATP-dependent translocase ABCB1 (P08183 whole entry): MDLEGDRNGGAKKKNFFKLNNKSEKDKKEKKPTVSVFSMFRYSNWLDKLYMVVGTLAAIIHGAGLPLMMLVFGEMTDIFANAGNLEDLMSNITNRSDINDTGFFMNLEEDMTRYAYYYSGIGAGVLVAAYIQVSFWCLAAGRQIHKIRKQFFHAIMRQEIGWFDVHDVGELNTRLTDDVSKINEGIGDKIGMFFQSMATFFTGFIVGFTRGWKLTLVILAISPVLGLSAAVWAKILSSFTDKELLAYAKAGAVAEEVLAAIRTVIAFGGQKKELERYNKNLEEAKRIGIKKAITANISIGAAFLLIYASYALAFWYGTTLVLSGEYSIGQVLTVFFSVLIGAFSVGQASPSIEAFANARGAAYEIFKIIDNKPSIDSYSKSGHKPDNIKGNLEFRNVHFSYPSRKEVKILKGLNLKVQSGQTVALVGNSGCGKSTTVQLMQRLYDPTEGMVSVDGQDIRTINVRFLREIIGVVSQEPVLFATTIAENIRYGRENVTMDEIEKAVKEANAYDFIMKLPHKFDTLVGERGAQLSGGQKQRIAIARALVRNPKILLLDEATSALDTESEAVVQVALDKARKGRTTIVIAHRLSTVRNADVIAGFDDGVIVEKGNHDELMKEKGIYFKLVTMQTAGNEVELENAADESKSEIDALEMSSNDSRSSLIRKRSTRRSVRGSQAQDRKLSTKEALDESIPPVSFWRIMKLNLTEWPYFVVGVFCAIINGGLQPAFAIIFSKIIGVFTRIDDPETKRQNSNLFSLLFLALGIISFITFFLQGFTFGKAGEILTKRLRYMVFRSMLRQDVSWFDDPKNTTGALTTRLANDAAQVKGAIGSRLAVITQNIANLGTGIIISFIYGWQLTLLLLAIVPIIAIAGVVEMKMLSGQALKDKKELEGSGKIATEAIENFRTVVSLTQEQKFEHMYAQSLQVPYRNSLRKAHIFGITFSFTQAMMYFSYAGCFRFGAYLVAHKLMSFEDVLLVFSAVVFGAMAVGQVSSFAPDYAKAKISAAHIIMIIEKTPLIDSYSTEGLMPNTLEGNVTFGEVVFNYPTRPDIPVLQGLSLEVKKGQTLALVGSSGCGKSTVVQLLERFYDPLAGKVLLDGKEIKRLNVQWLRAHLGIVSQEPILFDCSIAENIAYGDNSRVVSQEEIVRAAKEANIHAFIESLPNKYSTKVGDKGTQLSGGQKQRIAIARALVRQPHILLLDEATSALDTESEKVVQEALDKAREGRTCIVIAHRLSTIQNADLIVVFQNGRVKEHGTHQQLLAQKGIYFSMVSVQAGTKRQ

For `COc1cc2c(c3c1OCO3)-c1c(cc(OC)c3c1OCO3)C(=O)N(CCN1CCCC1)C2`, the pIC50 in series [1] and in series [2] was less than 4.00 each time. In addition, the Ratio in [3] is 1.65.
In the case of `CCCN(CCC)CCN1Cc2cc(OC)c3c(c2-c2c(cc(OC)c4c2OCO4)C1=O)OCO3`, the pIC50 in series [1] and in [2] was less than 4.00 in each case. Also, the Ratio in series [3] is reported as 2.84.
For the compound `COc1cc2c(c3c1OCO3)-c1c(cc(OC)c3c1OCO3)C(=O)N(CCN1CCN(Cc3ccccc3)CC1)C2`, the pIC50 in [1] is 4.31; in series [2], 4.25. Further, the Ratio in series [3] was found to be 14.11. The inhibition result in series [4], in series [6] and in series [7] was “Dose-dependent effect” each time. Further, the result in series [5] was inactive. The survival rate in [8] was 19.9%; in series [9] it was 7.5%; in series [10], 33.9%.
As for `COc1cc2c(c3c1OCO3)-c1c(cc(OC)c3c1OCO3)C(=O)N(CCN1CCN(C)CC1)C2`, the negative-log IC50 (pIC50) in series [1] and in series [2] was less than 4.00 in each case. Also, the Ratio in series [3] is reported as 1.03.
On to `COc1ccc(CCN(C)CCCC(C#N)(c2ccc(OC)c(OC)c2)C(C)C)cc1OC` (configuration not stated) [VERAPAMIL], for which the Ratio in [3] stood at 4.16.
For the compound `COc1cc2c(c3c1OCO3)-c1c(cc(OC)c3c1OCO3)C(=O)N(CCN(C)C)C2`, the pIC50 in [1] and in series [2] was less than 4.00 each time. Besides, the Ratio in [3] was 1.44.
For `CCN(CC)CCN1Cc2cc(OC)c3c(c2-c2c(cc(OC)c4c2OCO4)C1=O)OCO3`, the figures for the pIC50 in [1] and in series [2] were 4.20 and 4.02, respectively. Moreover, in series [3], the Ratio was found to be 2.57.
The corresponding values for `COc1cc2c(c3c1OCO3)-c1c(cc(OC)c3c1OCO3)C(=O)N(CCN1CCCCC1)C2` are 4.05, 4.04 and 3.46.
Regarding `COc1cc2c(c3c1OCO3)-c1c(cc(OC)c3c1OCO3)C(=O)N(CCN1CCOCC1)C2`, the pIC50 in series [1] and in series [2] was less than 4.00 throughout. Moreover, the Ratio in series [3] is listed as 3.23.

Broadly, the pIC50 is the negative decadic logarithm of the IC50, by convention in mol/L.
